# Results reported in PMC7482441 (Pharmacological Research, 2020).
# Columns and labels:
# ambulant boys with DMD = test: Phase Ib safety assessments; assay type: in vivo, human
# Outline: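 Open-label study in boys aged 6–14 with genetically confirmed DMD, walking ≥75 m and on stable corticosteroids ≥6 months. Dosing was oral, 50–300 mg TID for 4 weeks, in 4 ascending cohorts. Assessments at screening, weeks 1, 2 and 4, and 1–2 weeks post-treatment: physical exam, AEs, supine/standing blood pressure and heart rate, respiratory rate. Also 12-lead ECG with QT, read locally and centrally, plus blood/urine haematology and biochemistry.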
# animal models = conditions: cited from earlier work
# CCL15 = test: Circulating biomarker, baseline vs 4-week treatment; assay type: in vivo, human; conditions: 20 DMD patients, OLink, p-value 0.0003, FDR 0.17
# [1] = tested on: TR (Transferrin receptor); test: as above; assay type: in vivo, human; conditions: 20 DMD patients, OLink, p-value 3.0e-6, FDR 0.0004
# skeletal muscle = test: NMRI of skeletal muscle; assay type: in vivo, human; conditions: dose escalation, 4-week treatment
# Outline: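 NMRI of both lower limbs was acquired locally at baseline and week 4 of oral treatment (50–300 mg TID, 4 ascending-dose cohorts). Indices were water T2 and fat fraction in skeletal muscle. Descriptive statistics were produced per cohort.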
# TNFα = test: Circulating biomarker, baseline vs 4-week treatment; assay type: in vivo, human; conditions: 20 DMD patients, Luminex, p-value 0.0009, FDR 0.24
# mdx mice = conditions: short and long term studies in mdx mice; cited from earlier work
# [2] = tested on: sodium-proton exchanger isoform 1 (NHE-1); conditions: cited from earlier work
# MCP1 = test: Circulating biomarker, baseline vs 4-week treatment; assay type: in vivo, human; conditions: 20 DMD patients, OLink, p-value 0.0016, FDR 0.39
# FAS = test: as above; assay type: in vivo, human; conditions: 20 DMD patients, OLink, p-value 0.0007, FDR 0.24
# IGFBP1 = test: as above; assay type: in vivo, human; conditions: 20 DMD patients, OLink, p-value 1.7e-8, FDR 4e-6
# healthy male subjects = conditions: earlier Merck KGaA phase I studies; cited from earlier work
# [3] = Cohort 1 N = 5, 150 to 225 mg daily oral, 4 weeks
# [4] = Cohort 2 N = 5, 300 to 450 mg daily oral, 4 weeks
# [5] = Cohort 3 N = 5, 450 to 600 mg daily oral, 4 weeks
# [6] = Cohort 4 N = 5, 600 to 900 mg daily oral, 4 weeks
structure (smiles),measurement,setting,value
[H]/N=C(\N)NC(=O)c1cc(S(C)(=O)=O)c(S(C)(=O)=O)cc1C [Rimeporide],12-lead ECGs,ambulant boys with DMD; 4-week treatment,no clinically important changes
same,Abdominal pain upper: patients (events),"ambulant boys with DMD; All patients N = 20, 4 weeks",2 (3 events)
same,Chills: patients (events),"ambulant boys with DMD; All patients N = 20, 4 weeks",1 (2 events)
same,Cough: patients (events),"ambulant boys with DMD; All patients N = 20, 4 weeks",3 (3 events)
same,Dizziness: patients (events),"ambulant boys with DMD; All patients N = 20, 4 weeks",1 (1 event)
same,Ear and labyrinth disorders: patients (events),"ambulant boys with DMD; All patients N = 20, 4 weeks",1 (1 event)
same,Fall: patients (events),"ambulant boys with DMD; All patients N = 20, 4 weeks",1 (1 event)
same,Flushing: patients (events),"ambulant boys with DMD; All patients N = 20, 4 weeks",2 (3 events)
same,Gastrointestinal disorders: patients (events),"ambulant boys with DMD; All patients N = 20, 4 weeks",6 (10 events)
same,General disorders and administration site conditions: patients (events),"ambulant boys with DMD; All patients N = 20, 4 weeks",2 (3 events)
same,Infections and infestations: patients (events),"ambulant boys with DMD; All patients N = 20, 4 weeks",4 (4 events)
same,"Injury, poisoning and procedural complications: patients (events)","ambulant boys with DMD; All patients N = 20, 4 weeks",1 (1 event)
same,Mouth ulceration: patients (events),"ambulant boys with DMD; All patients N = 20, 4 weeks",1 (1 event)
same,Nervous system disorders: patients (events),"ambulant boys with DMD; All patients N = 20, 4 weeks",7 (8 events)
same,Oropharyngeal pain: patients (events),"ambulant boys with DMD; All patients N = 20, 4 weeks",1 (1 event)
same,Presyncope: patients (events),"ambulant boys with DMD; All patients N = 20, 4 weeks",1 (1 event)
same,Pyrexia: patients (events),"ambulant boys with DMD; All patients N = 20, 4 weeks",1 (1 event)
same,"Respiratory, thoracic and mediastinal disorders: patients (events)","ambulant boys with DMD; All patients N = 20, 4 weeks",4 (4 events)
same,Tympanic membrane perforation: patients (events),"ambulant boys with DMD; All patients N = 20, 4 weeks",1 (1 event)
same,Vascular disorders: patients (events),"ambulant boys with DMD; All patients N = 20, 4 weeks",2 (3 events)
same,Vomiting: patients (events),"ambulant boys with DMD; All patients N = 20, 4 weeks",2 (2 events)
same,Abdominal pain upper: patients (events),ambulant boys with DMD; [3],0
same,Any treatment-emergent adverse event: patients (events),ambulant boys with DMD; [3],2 (6 events)
same,Chills: patients (events),ambulant boys with DMD; [3],1 (2 events)
same,Cough: patients (events),ambulant boys with DMD; [3],0
same,Diarrhoea: patients (events),ambulant boys with DMD; [3],0
same,Dizziness: patients (events),ambulant boys with DMD; [3],0
same,Ear and labyrinth disorders: patients (events),ambulant boys with DMD; [3],0
same,Fall: patients (events),ambulant boys with DMD; [3],1 (1 event)
same,Flushing: patients (events),ambulant boys with DMD; [3],0
same,Gastrointestinal disorders: patients (events),ambulant boys with DMD; [3],0
same,General disorders and administration site conditions: patients (events),ambulant boys with DMD; [3],1 (2 events)
same,Headache: patients (events),ambulant boys with DMD; [3],1 (1 event)
same,Infections and infestations: patients (events),ambulant boys with DMD; [3],0
same,"Injury, poisoning and procedural complications: patients (events)",ambulant boys with DMD; [3],1 (1 event)
same,Mouth ulceration: patients (events),ambulant boys with DMD; [3],0
same,Nasopharyngitis: patients (events),ambulant boys with DMD; [3],0
same,Nervous system disorders: patients (events),ambulant boys with DMD; [3],1 (1 event)
same,Oropharyngeal pain: patients (events),ambulant boys with DMD; [3],0
same,Presyncope: patients (events),ambulant boys with DMD; [3],0
same,Pyrexia: patients (events),ambulant boys with DMD; [3],0
same,"Respiratory, thoracic and mediastinal disorders: patients (events)",ambulant boys with DMD; [3],0
same,Tympanic membrane perforation: patients (events),ambulant boys with DMD; [3],0
same,Vascular disorders: patients (events),ambulant boys with DMD; [3],0
same,Vomiting: patients (events),ambulant boys with DMD; [3],0
same,Abdominal pain upper: patients (events),ambulant boys with DMD; [4],0
same,Any treatment-emergent adverse event: patients (events),ambulant boys with DMD; [4],1 (3 events)
same,Chills: patients (events),ambulant boys with DMD; [4],0
same,Cough: patients (events),ambulant boys with DMD; [4],1 (1 event)
same,Diarrhoea: patients (events),ambulant boys with DMD; [4],0
same,Dizziness: patients (events),ambulant boys with DMD; [4],0
same,Ear and labyrinth disorders: patients (events),ambulant boys with DMD; [4],0
same,Fall: patients (events),ambulant boys with DMD; [4],0
same,Flushing: patients (events),ambulant boys with DMD; [4],0
same,Gastrointestinal disorders: patients (events),ambulant boys with DMD; [4],1 (1 event)
same,General disorders and administration site conditions: patients (events),ambulant boys with DMD; [4],0
same,Headache: patients (events),ambulant boys with DMD; [4],0
same,Infections and infestations: patients (events),ambulant boys with DMD; [4],1 (1 event)
same,"Injury, poisoning and procedural complications: patients (events)",ambulant boys with DMD; [4],0
same,Mouth ulceration: patients (events),ambulant boys with DMD; [4],1 (1 event)
same,Nasopharyngitis: patients (events),ambulant boys with DMD; [4],1 (1 event)
same,Nervous system disorders: patients (events),ambulant boys with DMD; [4],0
same,Oropharyngeal pain: patients (events),ambulant boys with DMD; [4],0
same,Presyncope: patients (events),ambulant boys with DMD; [4],0
same,Pyrexia: patients (events),ambulant boys with DMD; [4],0
same,"Respiratory, thoracic and mediastinal disorders: patients (events)",ambulant boys with DMD; [4],1 (1 event)
same,Tympanic membrane perforation: patients (events),ambulant boys with DMD; [4],0
same,Vascular disorders: patients (events),ambulant boys with DMD; [4],0
same,Vomiting: patients (events),ambulant boys with DMD; [4],0
same,Abdominal pain upper: patients (events),ambulant boys with DMD; [5],1 (2 events)
same,Any treatment-emergent adverse event: patients (events),ambulant boys with DMD; [5],5 (15 events)
same,Chills: patients (events),ambulant boys with DMD; [5],0
same,Cough: patients (events),ambulant boys with DMD; [5],1 (1 event)
same,Diarrhoea: patients (events),ambulant boys with DMD; [5],3 (4 events)
same,Dizziness: patients (events),ambulant boys with DMD; [5],1 (1 event)
same,Ear and labyrinth disorders: patients (events),ambulant boys with DMD; [5],0
same,Fall: patients (events),ambulant boys with DMD; [5],0
same,Flushing: patients (events),ambulant boys with DMD; [5],1 (1 event)
same,Gastrointestinal disorders: patients (events),ambulant boys with DMD; [5],4 (8 events)
same,General disorders and administration site conditions: patients (events),ambulant boys with DMD; [5],0
same,Headache: patients (events),ambulant boys with DMD; [5],2 (2 events)
same,Infections and infestations: patients (events),ambulant boys with DMD; [5],2 (2 events)
same,"Injury, poisoning and procedural complications: patients (events)",ambulant boys with DMD; [5],0
same,Mouth ulceration: patients (events),ambulant boys with DMD; [5],0
same,Nasopharyngitis: patients (events),ambulant boys with DMD; [5],2 (2 events)
same,Nervous system disorders: patients (events),ambulant boys with DMD; [5],3 (3 events)
same,Oropharyngeal pain: patients (events),ambulant boys with DMD; [5],0
same,Presyncope: patients (events),ambulant boys with DMD; [5],0
same,Pyrexia: patients (events),ambulant boys with DMD; [5],0
same,"Respiratory, thoracic and mediastinal disorders: patients (events)",ambulant boys with DMD; [5],1 (1 event)
same,Tympanic membrane perforation: patients (events),ambulant boys with DMD; [5],0
same,Vascular disorders: patients (events),ambulant boys with DMD; [5],1 (1 event)
same,Vomiting: patients (events),ambulant boys with DMD; [5],2 (2 events)
same,Abdominal pain upper: patients (events),ambulant boys with DMD; [6],1 (1 event)
same,Any treatment-emergent adverse event: patients (events),ambulant boys with DMD; [6],4 (13 events)
same,Chills: patients (events),ambulant boys with DMD; [6],0
same,Cough: patients (events),ambulant boys with DMD; [6],1 (1 event)
same,Diarrhoea: patients (events),ambulant boys with DMD; [6],0
same,Dizziness: patients (events),ambulant boys with DMD; [6],0
same,Ear and labyrinth disorders: patients (events),ambulant boys with DMD; [6],1 (1 event)
same,Flushing: patients (events),ambulant boys with DMD; [6],1 (2 events)
same,Gastrointestinal disorders: patients (events),ambulant boys with DMD; [6],1 (1 event)
same,General disorders and administration site conditions: patients (events),ambulant boys with DMD; [6],1 (1 event)
same,Headache: patients (events),ambulant boys with DMD; [6],2 (3 events)
same,Infections and infestations: patients (events),ambulant boys with DMD; [6],1 (1 event)
same,Mouth ulceration: patients (events),ambulant boys with DMD; [6],0
same,Nasopharyngitis: patients (events),ambulant boys with DMD; [6],1 (1 event)
same,Nervous system disorders: patients (events),ambulant boys with DMD; [6],3 (4 events)
same,Oropharyngeal pain: patients (events),ambulant boys with DMD; [6],1 (1 event)
same,Presyncope: patients (events),ambulant boys with DMD; [6],1 (1 event)
same,Pyrexia: patients (events),ambulant boys with DMD; [6],1 (1 event)
same,"Respiratory, thoracic and mediastinal disorders: patients (events)",ambulant boys with DMD; [6],2 (2 events)
same,Tympanic membrane perforation: patients (events),ambulant boys with DMD; [6],1 (1 event)
same,Vascular disorders: patients (events),ambulant boys with DMD; [6],1 (2 events)
same,Vomiting: patients (events),ambulant boys with DMD; [6],0
same,gastrin levels,ambulant boys with DMD; after a four-week treatment,No modifications of gastrin levels
same,TEAEs of mild intensity,ambulant boys with DMD; all cohorts,Thirty-five
same,TEAEs reported as severe,ambulant boys with DMD; all cohorts,2
same,SAE related to study medication,"ambulant boys with DMD; all doses, 4 weeks, 20 DMD boys",No SAE related to study medication was reported
same,blood pressure and heart rate,"ambulant boys with DMD; standing and supine, 4-week treatment",devoid of any blood pressure or heart rate lowering effects
same,"treatment emergent adverse events (TEAEs), total events",ambulant boys with DMD; twelve patients of 20,37
same,exposure/concentration range with an efficacious response,animal models,500 to 2500 ng/mL
same,"CCL15: Term (TRT, linear mixed effect model, Day 28 vs Day 0)",CCL15,−0.4489
same,"TR: Term (TRT, linear mixed effect model, Day 28 vs Day 0)",[1],0.5252
same,NMRI indices in skeletal muscle,skeletal muscle,No notable change
same,"TNFα: Term (TRT, linear mixed effect model, Day 28 vs Day 0)",TNFα,−0.1726
same,effects in skeletal and cardiac muscles,mdx mice,potent anti-inflammatory and anti-fibrotic effects
same,NHE-1 inhibition,[2],potent and selective inhibitor
same,"MCP1: Term (TRT, linear mixed effect model, Day 28 vs Day 0)",MCP1,−0.5675
same,"FAS: Term (TRT, linear mixed effect model, Day 28 vs Day 0)",FAS,−0.2823
same,"IGFBP1: Term (TRT, linear mixed effect model, Day 28 vs Day 0)",IGFBP1,−2.7123
same,maximum tolerated dose,healthy male subjects,could not be defined
